Experimental data from ChEMBL document CHEMBL3868590, “Quambalarine B, a Secondary Metabolite from Quambalaria cyanescens with Potential Anticancer Properties” (J Nat Prod, 2016).
The source made the active and inactive calls. The rule behind the calls is not given here.

Key:
[1] = Cytotoxicity against B lymphocytes in human PBMC population assessed as reduction in viable cells measured after 24 hrs by Hoechst-33258 staining-based FACS analysis; assay type: toxicity, cell-based, B-cell
Method in brief: (§1)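 PBMC were isolated from blood on a Ficoll-Paque gradient and seeded at 1 × 10^5 cells/well in 400 μL RPMI1640. Cells were exposed to a range of compound concentrations for 24 h. Viable CD3+, CD14+ and CD20+ populations were measured as Hoechst 33258-negative singlets by flow cytometry. EC50 was obtained by five-parameter nonlinear regression.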

[2] = test system: REH; experiment: Cytostatic activity against eFluor670-labelled human REH cells assessed as live cells at 2 umol/L measured on day 3 by Hoechst-33258 staining-based FACS analysis (reference value: 90.2%); assay type: functional
[3] = test system: NALM-6; experiment: Decrease in C-MYC mRNA level in human NALM6 cells at EC50 measured after 24 hrs by RT-qPCR analysis; assay type: functional, cell-based
[4] = Cytotoxicity against CD14+ monocytes in human PBMC population assessed as viable cells at 100 umol/L measured after 24 hrs by Hoechst-33258 staining-based FACS analysis (reference value: 13.8%); assay type: toxicity, cell-based, Monocyte; conditions: read-out: Activity; method in brief: as §1
[5] = test system: Jurkat; experiment: Inhibition of P70S6K in human Jurkat cells assessed as decrease in C-MYC expression measured after 24 hrs by immunoblot analysis; assay type: cell-based
Method in brief: (§2)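 Cells prepared as for RT-qPCR (7.5 × 10^5 cells/mL). Treated either with the line-specific EC50 concentration over a time course, or 24 h with graded concentrations up to that EC50. Cells washed with phosphatase inhibitors and lysed in RIPA; 40 μg protein per lane on SDS-PAGE, then nitrocellulose. Immunoblotted for C-MYC, P70S6K, p-P70S6K (Ser424) and actin.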

[6] = test system: Jurkat; experiment: Inhibition of P70S6K in human Jurkat cells assessed as decrease in phosphorylated P70S6K expression at EC50 by immunoblot analysis; assay type: cell-based; conditions: TDE = time-dependent effect; method in brief: as §2
[7] = test system: NALM-6; experiment: Cytostatic activity against eFluor670-labelled human NALM6 cells assessed as live cells at 2 umol/L measured on day 1 by Hoechst-33258 staining-based FACS analysis (reference value: 95.5%); assay type: functional
[8] = Cytotoxicity against PHA/LPS-stimulated CD3-positive T-lymphocytes in eFluor670-labeled human PBMC assessed as division index at 2 umol/L administered post 18 hrs of PHA/LPS-stimulation measured after 72 hrs by Hoechst-33258 staining-based FACS analysis (reference value: 0.381); assay type: toxicity; conditions: t-cell, 2 µM
[9] = test system: REH; experiment: Cytostatic activity against eFluor670-labelled human REH cells assessed as live cells at 2 umol/L measured on day 4 by Hoechst-33258 staining-based FACS analysis (reference value: 88%); assay type: functional
[10] = test system: REH; experiment: Cytostatic activity against human REH cells at 2 umol/L measured after 2 to 3 days using Burker counting chamber; assay type: functional, cell-based
Method in brief: (§3)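 Cells were seeded at 2.5 × 10^5 cells/mL in DMSO-containing medium, with or without 2 μmol/L compound. Cells were counted daily in a Bürker chamber. PDL was calculated as log(Nf/N0)/log 2 over 6 days. Values are mean ± SD of three experiments, compared with DMSO controls.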

[11] = Cytotoxicity against human NALM6 cells assessed as reduction in viable cells measured after 24 hrs by Hoechst-33258 staining-based FACS analysis; assay type: functional, cell-based; conditions: NALM-6, 24 h
Method in brief: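 Leukemic lines kept in RPMI1640 with 10% FBS, penicillin/streptomycin, 37 °C, 5% CO2. Seeded at 2 × 10^5 cells/mL and exposed 24 h to a range of compound concentrations (DMSO stock); medium and DMSO negative controls. Live fraction taken from Hoechst 33258-negative singlets by flow cytometry. EC50 from five-parameter nonlinear regression.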

[12] = Cytotoxicity against CD14+ monocytes in human PBMC population assessed as reduction in viable cells measured after 24 hrs by Hoechst-33258 staining-based FACS analysis; assay type: toxicity, cell-based, Monocyte; method in brief: as §1
[13] = test system: NALM-6; experiment: Cytostatic activity against eFluor670-labelled human NALM6 cells assessed as live cells at 2 umol/L measured on day 4 by Hoechst-33258 staining-based FACS analysis (reference value: 98.6%); assay type: functional
[14] = test system: Jurkat; experiment: Inhibition of P70S6K in human Jurkat cells assessed as inhibition of phosphorylated P70S6K expression up to 20 umol/L measured after 24 hrs by immunoblot analysis; assay type: cell-based; method in brief: as §2
[15] = test system: REH; experiment: Cytostatic activity against eFluor670-labelled human REH cells assessed as live cells at 2 umol/L measured immediately after compound addition by Hoechst-33258 staining-based FACS analysis (reference value: 44.1%); assay type: functional
[16] = test system: Jurkat; experiment: Cytostatic activity against eFluor670-labelled human Jurkat cells assessed as live cells at 2 umol/L measured on day 3 by Hoechst-33258 staining-based FACS analysis (reference value: 98.3%); assay type: functional
[17] = test system: REH; experiment: Inhibition of P70S6K in human REH cells assessed as decrease in phosphorylated P70S6K expression at EC50 by immunoblot analysis; assay type: cell-based; conditions: TDE = time-dependent effect; method in brief: as §2
[18] = test system: Jurkat; experiment: Cytostatic activity against eFluor670-labelled human Jurkat cells assessed as live cells at 2 umol/L measured immediately after compound addition by Hoechst-33258 staining-based FACS analysis (reference value: 98.2%); assay type: functional
[19] = Cytotoxicity against PHA/LPS-stimulated CD3-positive T-lymphocytes in eFluor-670-labeled human PBMC assessed as divided cells at 2 umol/L administered post 18 hrs of PHA/LPS-stimulation measured after 72 hrs by Hoechst-33258 staining-based FACS analysis (reference value: 24.2%); assay type: toxicity; conditions: t-cell, 2 µM
Method in brief: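 PBMC were labelled with 1 μmol/L CPD, stimulated with PHA (5 μg/mL) plus LPS (1 μg/mL), and seeded at 3 × 10^5 cells/well in 300 μL. Compound was added after 18 h and left for 72 h. Cells were stained with anti-CD3. Unstimulated cells set the CPD+ gate. Proliferation index, division index and % divided were calculated for CPD+CD3+ Hoechst-negative cells.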

[20] = test system: Jurkat; experiment: Cytostatic activity against human Jurkat cells assessed as population doubling level at 2 umol/L after 6 days using Burker counting chamber (reference value: 3.25); assay type: functional; method in brief: as §3
[21] = Cytotoxicity against CD3+ T-lymphocytes in human PBMC population assessed as reduction in viable cells measured after 24 hrs by Hoechst-33258 staining-based FACS analysis; assay type: toxicity, cell-based, T-cell; method in brief: as §1
[22] = test system: REH; experiment: Cytostatic activity against eFluor670-labelled human REH cells assessed as live cells at 2 umol/L measured on day 1 by Hoechst-33258 staining-based FACS analysis (reference value: 89.8%); assay type: functional
[23] = test system: NALM-6; experiment: Cytostatic activity against human NALM6 cells at 2 umol/L measured after 4 to 5 days using Burker counting chamber; assay type: functional, cell-based; method in brief: as §3
[24] = test system: Jurkat; experiment: Inhibition of P70S6K in human Jurkat cells assessed as decrease in c-MYC expression at EC50 up to 24 hrs by immunoblot analysis; assay type: cell-based; method in brief: as §2
[25] = test system: REH; experiment: Inhibition of P70S6K in human REH cells assessed as decrease in phosphorylated P70S6K expression measured after 24 hrs by immunoblot analysis; assay type: cell-based; method in brief: as §2
[26] = target: Myc proto-oncogene protein (Homo sapiens) (UniProt P01106); experiment: Inhibition of C-MYC in human Jurkat cells assessed as decrease in PKM2 level at EC50 measured after 24 hrs by RT-qPCR analysis; assay type: cell-based
Chain of Myc proto-oncogene protein (Homo sapiens) (P01106 whole entry): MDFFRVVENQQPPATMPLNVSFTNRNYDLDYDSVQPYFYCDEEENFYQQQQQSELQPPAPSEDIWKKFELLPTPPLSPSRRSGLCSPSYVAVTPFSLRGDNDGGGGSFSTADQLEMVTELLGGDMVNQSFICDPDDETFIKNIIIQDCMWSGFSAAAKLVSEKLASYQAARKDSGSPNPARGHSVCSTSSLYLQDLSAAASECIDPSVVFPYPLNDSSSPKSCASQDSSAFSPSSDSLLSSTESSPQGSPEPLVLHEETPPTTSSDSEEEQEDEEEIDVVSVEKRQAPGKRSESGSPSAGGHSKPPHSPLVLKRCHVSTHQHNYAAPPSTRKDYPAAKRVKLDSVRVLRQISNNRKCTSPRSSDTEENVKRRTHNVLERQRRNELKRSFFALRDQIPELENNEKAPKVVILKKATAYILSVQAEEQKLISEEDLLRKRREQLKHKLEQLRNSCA

CCCCCC(=O)C1=C(O)C(=O)c2c(O)c(O)cc(O)c2C1=O
EC50 at 24 h [1]: > 50 µM | Activity [2]: 15.8% | Activity [3]: Active | viability at 24 h, 100 µM [4]: 0.21% | inhibition [5]: Dose-dependent effect | inhibition [6]: Tde | Activity [7]: 95.2% | Activity_index [8]: 0.196 | Activity [9]: 6.9% | Activity [10]: Active | EC50 [11]: 16.7 µM | EC50 at 24 h [12]: 15.1 µM | Activity [13]: 96.7% | inhibition [14]: Active | Activity [15]: 44.1% | Activity [16]: 69.2% | inhibition [17]: Tde | Activity [18]: 98.2% | Activity [19]: 15.9% | Activity [20]: 1.64 | EC50 at 24 h [21]: 65.7 µM | Activity [22]: 74.9% | Activity [23]: Active | inhibition [24]: Active | inhibition [25]: Dose-dependent effect | inhibition [26]: Active
